Measured values: ChEMBL document CHEMBL3400052, “Development of a time-resolved fluorescence probe for evaluation of competitive binding to the cholecystokinin 2 receptor” (Bioorg Med Chem, 2015)
Active and inactive are the calls of the source. The calls are words filed in the database; no cut-off is given here. Where a SMILES comes first, the peptide text is derived from it. [ ]: non-standard residue; d: D form. The star is where a group is joined. Hexanoyl(6-N3) = [N-]=[N+]=NCCCCCC(=O)*; Azidoacetyl = [N-]=[N+]=NCC(=O)*; X1 = C#CCCCCOCCOCCOCCOCCOCC(=O)*; Nle = CCCC[C@H](N)C(=O)O

Columns and labels:
[1] = Retention time of the compound by reverse phase HPLC analysis; format: physicochemical
[2] = biological target: T1, Gastrin/cholecystokinin type B receptor (Homo sapiens, UniProt P32239); assay: (§1) Displacement of Eu-DTPA-PEGO-CCK4 from human cholecystokinin 2 receptor overexpressed in HEK-293 cells co-expressing human MC4R after 1 hr by time resolved fluorescence-based competition binding assay; format: cell-based, HEK293
T1 sequence (P32239 whole entry): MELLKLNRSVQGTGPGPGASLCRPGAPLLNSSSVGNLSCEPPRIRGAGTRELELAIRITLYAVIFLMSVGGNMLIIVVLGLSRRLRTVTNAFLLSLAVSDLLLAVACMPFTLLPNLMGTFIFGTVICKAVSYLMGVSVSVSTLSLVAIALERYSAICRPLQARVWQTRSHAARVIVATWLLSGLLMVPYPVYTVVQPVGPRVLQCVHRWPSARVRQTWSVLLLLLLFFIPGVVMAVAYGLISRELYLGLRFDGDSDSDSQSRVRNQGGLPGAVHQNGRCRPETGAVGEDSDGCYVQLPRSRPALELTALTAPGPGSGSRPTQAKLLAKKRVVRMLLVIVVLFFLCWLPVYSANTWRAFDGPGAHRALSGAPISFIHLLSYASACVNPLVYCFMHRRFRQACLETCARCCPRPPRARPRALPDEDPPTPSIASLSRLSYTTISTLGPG
Outline: (§2)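 HEK-293 cells engineered to co-express hCCK2R and hMC4R, grown in DMEM/10% FBS with zeocin and geneticin, seeded 240,000 per well in six-well plates. Each well received binding buffer (DMEM, HEPES, BSA, 1,10-phenanthroline, leupeptin, bacitracin, pH 7.4) containing 15 nM Eu probe plus competitor at 10^-12 to 10^-5 M. Incubation 1 h at 37 °C, then scraping, three washes, Enhancement Solution 1 h at 37 °C, Eu TRF read.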

[3] = biological target: T2, Gastrin/cholecystokinin type B receptor (Homo sapiens) (UniProt P32239); assay: Displacement of Eu-DTPA-PEGO-CCK4 from human cholecystokinin 2 receptor overexpressed in HEK-293 cells co-expressing human MC4R after 1 hr by time resolved fluorescence-based competition binding assay relative to acetylated […]; format: cell-based; conditions: HEK293
T2 sequence (whole entry): T1 sequence (P32239 whole entry)

[4] = Retention time of the compound by analytical HPLC method; format: physicochemical
[5] = biological target: T2, Gastrin/cholecystokinin type B receptor (Homo sapiens); assay: as §1; format: cell-based; conditions: HEK293; outline: as §2

Which Retention_time [1] does the source give for `CCCC[C@H](NC(=O)[C@H](Cc1c[nH]c2ccccc12)NC(=O)CN=[N+]=[N-])C(=O)N[C@@H](CC(=O)O)C(=O)N[C@@H](Cc1ccccc1)C(N)=O` (Azidoacetyl-W[Nle]DF-NH2) here?
The Retention_time was 14.6 min.

With `CCCC[C@H](NC(=O)[C@H](Cc1c[nH]c2ccccc12)NC(=O)CCCCCN=[N+]=[N-])C(=O)N[C@@H](CC(=O)O)C(=O)N[C@@H](Cc1ccccc1)C(N)=O` ({Hexanoyl(6-N3)}-W[Nle]DF-NH2) as the compound, how does the Retention_time [1] read?
The Retention_time was 17.7 min.

With `CCCC[C@H](NC(=O)[C@H](Cc1c[nH]c2ccccc12)NC(=O)CCCCCn1cc(COc2cc(OCc3cn(CCCCCC(=O)N[C@@H](Cc4c[nH]c5ccccc45)C(=O)N[C@@H](CCCC)C(=O)N[C@@H](CC(=O)O)C(=O)N[C@@H](Cc4ccccc4)C(N)=O)nn3)cc(OCc3cn(CCCCCC(=O)N[C@@H](Cc4c[nH]c5ccccc45)C(=O)N[C@@H](CCCC)C(=O)N[C@@H](CC(=O)O)C(=O)N[C@@H](Cc4ccccc4)C(N)=O)nn3)c2)nn1)C(=O)N[C@@H](CC(=O)O)C(=O)N[C@@H](Cc1ccccc1)C(N)=O` as the compound, how does the Ki [2] read?
Its Ki is 3.7 nM.

And the Ratio [3]?
The Ratio was 2.

And the Retention_time [1]?
Its Retention_time is 16.6 min.

What about the Retention_time [4] of the same compound?
The Retention_time was 22.42 min.

With `CCCC[C@H](NC(=O)[C@H](Cc1c[nH]c2ccccc12)NC(=O)Cn1cc(CN(Cc2cn(CC(=O)N[C@@H](Cc3c[nH]c4ccccc34)C(=O)N[C@@H](CCCC)C(=O)N[C@@H](CC(=O)O)C(=O)N[C@@H](Cc3ccccc3)C(N)=O)nn2)Cc2cn(CC(=O)N[C@@H](Cc3c[nH]c4ccccc34)C(=O)N[C@@H](CCCC)C(=O)N[C@@H](CC(=O)O)C(=O)N[C@@H](Cc3ccccc3)C(N)=O)nn2)nn1)C(=O)N[C@@H](CC(=O)O)C(=O)N[C@@H](Cc1ccccc1)C(N)=O` as the compound, how does the Ki [2] read?
Its Ki is 1.2 nM.

What about the Ratio [3] of the same compound?
Its Ratio is 5.

And the Retention_time [1]?
The Retention_time was 15.1 min.

What about the Retention_time [4] of the same compound?
The Retention_time was 21.18 min.

With `NC(=O)[C@H](CO)NC(=O)CCCCCn1cc(CN(Cc2cn(CCCCCC(=O)N[C@@H](CO)C(N)=O)nn2)Cc2cn(CCCCCC(=O)N[C@@H](CO)C(N)=O)nn2)nn1` as the compound, how does the inhibition [5] read?
The inhibition was “inactive”.

For `C#CCCCCOCCOCCOCCOCCOCC(=O)N[C@@H](Cc1c[nH]c2ccccc12)C(=O)N[C@@H](CCCC)C(=O)N[C@@H](CC(=O)O)C(=O)N[C@@H](Cc1ccccc1)C(N)=O` (X1-W[Nle]DF-NH2), which Retention_time [1] is on record?
Its Retention_time is 16.9 min.

Which Ki [2] does the source give for `CCCC[C@H](NC(=O)[C@H](Cc1c[nH]c2ccccc12)NC(=O)COCCOCCOCCOCCOCCCCc1cn(CCCCCCOc2cc(OCCCCCCn3cc(CCCCOCCOCCOCCOCCOCC(=O)N[C@@H](Cc4c[nH]c5ccccc45)C(=O)N[C@@H](CCCC)C(=O)N[C@@H](CC(=O)O)C(=O)N[C@@H](Cc4ccccc4)C(N)=O)nn3)cc(OCCCCCCn3cc(CCCCOCCOCCOCCOCCOCC(=O)N[C@@H](Cc4c[nH]c5ccccc45)C(=O)N[C@@H](CCCC)C(=O)N[C@@H](CC(=O)O)C(=O)N[C@@H](Cc4ccccc4)C(N)=O)nn3)c2)nn1)C(=O)N[C@@H](CC(=O)O)C(=O)N[C@@H](Cc1ccccc1)C(N)=O` here?
The Ki was 30 nM.

And the Ratio [3]?
The Ratio was 0.2.

What about the Retention_time [1] of the same compound?
The Retention_time was 19.8 min.

What about the Retention_time [4] of the same compound?
Its Retention_time is 25.12 min.

For `NC(=O)[C@H](CO)NC(=O)CCCCCn1cc(COc2cc(OCc3cn(CCCCCC(=O)N[C@@H](CO)C(N)=O)nn3)cc(OCc3cn(CCCCCC(=O)N[C@@H](CO)C(N)=O)nn3)c2)nn1`, which inhibition [5] is on record?
Its inhibition is “inactive”.

For `CCCC[C@H](NC(=O)[C@H](Cc1c[nH]c2ccccc12)NC(C)=O)C(=O)N[C@@H](CC(=O)O)C(=O)N[C@@H](Cc1ccccc1)C(N)=O` (Ac-W[Nle]DF-NH2), which Ki [2] is on record?
Its Ki is 6.1 nM.

And the Ratio [3]?
Its Ratio is 1.

And the Retention_time [1]?
The Retention_time was 13.3 min.

What about the Retention_time [4] of the same compound?
The Retention_time was 17.47 min.

With `CCCC[C@H](NC(=O)[C@H](Cc1c[nH]c2ccccc12)NC(=O)COCC(=O)NCCCOCCOCCOCCCNC(=O)CN(CCN(CCN(CC(=O)O)CC(=O)O)CC(=O)O)CC(=O)O)C(=O)N[C@@H](CC(=O)O)C(=O)N[C@@H](Cc1ccccc1)C(N)=O` as the compound, how does the Retention_time [1] read?
The Retention_time was 22.9 min.
